Assay results taken from ChEMBL document CHEMBL3526081 (Drug Metab Dispos, 2011).

Assays:
[1] = Cytotoxicity against human Bel7402 cells assessed as againsthibition of cell growth after 72 hrs; format: cell-based; conditions: Bel-7402, 72 h
Outline: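 Bel-7402 hepatoma cells grown in RPMI 1640 with 10% FBS and 1% penicillin/streptomycin, trypsinised, seeded and exposed to serial dilutions for 72 h at 37°C.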

Cytochrome P450 2A6 = target: T1, Cytochrome P450 2A6 (Homo sapiens, UniProt P11509); experiment: Drug level in human recombinant CYP2A6 expressed in insect cells coexpressing NADPH-P450 reductase measured per pmol of enzyme treated with 50 uM cinobufagin at 37 degC after 30 mins by UFLC-DAD-ESI-MS analysis; conditions: 0.5 h
T1 sequence (P11509 whole entry): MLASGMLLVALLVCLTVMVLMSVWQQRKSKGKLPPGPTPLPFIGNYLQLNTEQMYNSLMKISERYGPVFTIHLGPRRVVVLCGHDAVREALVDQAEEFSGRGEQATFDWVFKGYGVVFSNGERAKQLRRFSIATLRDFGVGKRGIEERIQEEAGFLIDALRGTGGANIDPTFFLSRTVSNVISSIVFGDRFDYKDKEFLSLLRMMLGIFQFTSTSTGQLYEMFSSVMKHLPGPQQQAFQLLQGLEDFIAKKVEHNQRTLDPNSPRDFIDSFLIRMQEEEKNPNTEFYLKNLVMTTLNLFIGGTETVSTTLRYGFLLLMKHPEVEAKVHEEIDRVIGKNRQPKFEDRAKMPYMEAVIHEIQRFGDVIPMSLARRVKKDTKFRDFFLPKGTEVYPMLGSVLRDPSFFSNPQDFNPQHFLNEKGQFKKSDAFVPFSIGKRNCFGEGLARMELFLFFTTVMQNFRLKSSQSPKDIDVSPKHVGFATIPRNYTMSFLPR

Liver microsome [2] = experiment: Retention time in Sprague-Dawley rat liver microsomes treated with 100 uM cinobufagin at 37 degC after 30 mins by UFLC-DAD-ESI-MS analysis; format: ADME; conditions: 0.5 h
Outline: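 Male Sprague-Dawley rat microsomes (0.3 mg/ml) were incubated with CB (100 µM) at 37°C for 30 min, with and without NADPH-generating system. Separation was on an ODS column at 40°C using an acetonitrile/0.5% formic acid water gradient at 0.4 ml/min, with DAD detection at 294 nm plus ESI-MS.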

Cytochrome P450 2C19 = Cytochrome P450 2C19 (Homo sapiens, UniProt P33261); experiment: Drug level in human recombinant CYP2C19 expressed in insect cells coexpressing NADPH-P450 reductase measured per pmol of enzyme treated with 100 uM cinobufagin at 37 degC after 30 mins by UFLC-DAD-ESI-MS analysis; format: ADME; conditions: 0.5 h
Liver microsome [3] = experiment: Drug level in beagle dog liver microsomes treated with 100 uM cinobufagin at 37 degC after 30 mins by UFLC-ESI-MS analysis in presence of NADPH-generating system; format: ADME, Canis lupus familiaris; conditions: 0.5 h
Outline: (§1)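 Liver microsomes (0.3 mg protein/ml) incubated with 100 µM substrate at 37°C for 30 min, in 100 mM potassium phosphate pH 7.4 with NADPH-generating system (1 mM NADP+, 10 mM glucose 6-phosphate, 1 unit/ml G6PDH, 4 mM MgCl2). Acetonitrile ≤1% final. Stopped with ice-cold acetonitrile and centrifuged. Metabolites identified by UFLC-ESI-MS and quantified by UFLC-DAD at 294 nm against authentic standard curves.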

Cytochrome P450 2E1 = Cytochrome P450 2E1 (Homo sapiens, UniProt P05181); experiment: Drug level in human recombinant CYP2E1 expressed in insect cells coexpressing NADPH-P450 reductase measured per pmol of enzyme treated with 50 uM cinobufagin at 37 degC after 30 mins by UFLC-DAD-ESI-MS analysis; conditions: 0.5 h
Cytochrome P450 2C9 = Cytochrome P450 2C9 (Homo sapiens, UniProt P11712); experiment: Drug level in human recombinant CYP2C9 expressed in insect cells coexpressing NADPH-P450 reductase measured per pmol of enzyme treated with 50 uM cinobufagin at 37 degC after 30 mins by UFLC-DAD-ESI-MS analysis; conditions: 0.5 h
Cytochrome P450 3A4 = Cytochrome P450 3A4 (Homo sapiens, UniProt P08684); experiment: Drug level in human recombinant CYP3A4 expressed in insect cells coexpressing NADPH-P450 reductase measured per pmol of enzyme treated with 50 uM cinobufagin at 37 degC after 30 mins by UFLC-DAD-ESI-MS analysis; conditions: 0.5 h
Cytochrome P450 1A2 = target: T2, Cytochrome P450 1A2 (Homo sapiens, UniProt P05177); experiment: Drug level in human recombinant CYP1A2 expressed in insect cells coexpressing NADPH-P450 reductase measured per pmol of enzyme treated with 50 uM cinobufagin at 37 degC after 30 mins by UFLC-DAD-ESI-MS analysis; conditions: 0.5 h
T2 sequence (P05177 whole entry): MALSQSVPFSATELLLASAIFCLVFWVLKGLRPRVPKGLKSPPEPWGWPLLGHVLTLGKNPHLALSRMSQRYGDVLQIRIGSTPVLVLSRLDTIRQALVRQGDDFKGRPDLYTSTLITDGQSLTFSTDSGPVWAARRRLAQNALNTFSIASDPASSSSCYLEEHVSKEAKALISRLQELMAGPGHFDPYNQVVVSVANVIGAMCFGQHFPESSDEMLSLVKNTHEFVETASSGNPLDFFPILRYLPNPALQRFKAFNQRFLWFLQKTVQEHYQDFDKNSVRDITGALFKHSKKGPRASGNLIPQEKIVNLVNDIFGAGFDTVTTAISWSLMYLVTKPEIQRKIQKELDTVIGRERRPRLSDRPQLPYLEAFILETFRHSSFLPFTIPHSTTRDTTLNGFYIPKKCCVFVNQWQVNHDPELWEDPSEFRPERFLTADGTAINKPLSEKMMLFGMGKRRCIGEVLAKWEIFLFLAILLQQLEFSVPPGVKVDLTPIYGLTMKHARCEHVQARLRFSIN

Cytochrome P450 2D6 = Cytochrome P450 2D6 (Homo sapiens, UniProt P10635); experiment: Drug level in human recombinant CYP2D6 expressed in insect cells coexpressing NADPH-P450 reductase measured per pmol of enzyme treated with 50 uM cinobufagin at 37 degC after 30 mins by UFLC-DAD-ESI-MS analysis; conditions: 0.5 h
[4] = Drug level in Colony-bred Chinese Bama minipig liver microsomes treated with 100 uM cinobufagin at 37 degC after 30 mins by UFLC-ESI-MS analysis in presence of NADPH-generating system; format: ADME, Sus scrofa; conditions: pig, 0.5 h; outline: as §1

Chain of Cytochrome P450 3A4 (P08684 whole entry): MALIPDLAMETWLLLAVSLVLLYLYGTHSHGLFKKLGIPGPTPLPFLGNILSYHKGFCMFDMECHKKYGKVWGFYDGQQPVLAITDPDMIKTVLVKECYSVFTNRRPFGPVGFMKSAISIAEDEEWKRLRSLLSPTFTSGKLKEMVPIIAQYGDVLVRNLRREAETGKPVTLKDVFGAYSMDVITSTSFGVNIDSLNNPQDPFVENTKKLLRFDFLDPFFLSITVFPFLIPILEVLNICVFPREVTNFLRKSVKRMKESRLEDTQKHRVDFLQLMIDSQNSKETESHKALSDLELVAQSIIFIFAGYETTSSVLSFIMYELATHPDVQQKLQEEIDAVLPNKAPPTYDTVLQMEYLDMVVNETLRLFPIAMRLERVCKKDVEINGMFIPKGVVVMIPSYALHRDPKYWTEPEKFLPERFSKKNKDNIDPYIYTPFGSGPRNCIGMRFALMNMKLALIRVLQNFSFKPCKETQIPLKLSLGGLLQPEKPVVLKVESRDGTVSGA
Chain of Cytochrome P450 2C19 (P33261 whole entry): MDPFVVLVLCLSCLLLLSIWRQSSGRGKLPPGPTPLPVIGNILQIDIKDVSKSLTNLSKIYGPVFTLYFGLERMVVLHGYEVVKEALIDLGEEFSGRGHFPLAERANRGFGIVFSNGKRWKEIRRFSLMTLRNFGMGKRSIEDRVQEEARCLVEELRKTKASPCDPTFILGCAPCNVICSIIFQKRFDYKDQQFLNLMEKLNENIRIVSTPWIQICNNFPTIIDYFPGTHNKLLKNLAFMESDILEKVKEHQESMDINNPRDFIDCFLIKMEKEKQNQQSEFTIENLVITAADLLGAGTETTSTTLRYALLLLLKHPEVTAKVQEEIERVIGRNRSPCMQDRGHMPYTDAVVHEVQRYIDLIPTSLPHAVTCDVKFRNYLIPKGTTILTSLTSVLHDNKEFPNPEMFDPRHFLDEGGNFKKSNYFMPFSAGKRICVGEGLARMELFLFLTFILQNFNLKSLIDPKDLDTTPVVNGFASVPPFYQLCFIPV
Chain of Cytochrome P450 2E1 (P05181 whole entry): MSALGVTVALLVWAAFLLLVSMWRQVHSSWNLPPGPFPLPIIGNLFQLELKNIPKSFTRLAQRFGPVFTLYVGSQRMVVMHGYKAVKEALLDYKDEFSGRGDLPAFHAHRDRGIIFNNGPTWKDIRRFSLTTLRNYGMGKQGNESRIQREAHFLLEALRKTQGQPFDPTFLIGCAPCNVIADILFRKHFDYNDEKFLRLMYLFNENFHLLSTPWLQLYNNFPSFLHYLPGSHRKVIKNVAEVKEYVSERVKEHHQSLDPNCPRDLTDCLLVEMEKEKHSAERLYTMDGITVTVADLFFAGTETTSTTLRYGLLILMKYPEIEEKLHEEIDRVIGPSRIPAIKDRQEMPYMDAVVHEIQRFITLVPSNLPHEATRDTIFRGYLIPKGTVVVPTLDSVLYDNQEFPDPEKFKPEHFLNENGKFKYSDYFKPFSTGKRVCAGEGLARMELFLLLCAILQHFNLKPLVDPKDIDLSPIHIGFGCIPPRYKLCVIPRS
Chain of Cytochrome P450 2D6 (P10635 whole entry): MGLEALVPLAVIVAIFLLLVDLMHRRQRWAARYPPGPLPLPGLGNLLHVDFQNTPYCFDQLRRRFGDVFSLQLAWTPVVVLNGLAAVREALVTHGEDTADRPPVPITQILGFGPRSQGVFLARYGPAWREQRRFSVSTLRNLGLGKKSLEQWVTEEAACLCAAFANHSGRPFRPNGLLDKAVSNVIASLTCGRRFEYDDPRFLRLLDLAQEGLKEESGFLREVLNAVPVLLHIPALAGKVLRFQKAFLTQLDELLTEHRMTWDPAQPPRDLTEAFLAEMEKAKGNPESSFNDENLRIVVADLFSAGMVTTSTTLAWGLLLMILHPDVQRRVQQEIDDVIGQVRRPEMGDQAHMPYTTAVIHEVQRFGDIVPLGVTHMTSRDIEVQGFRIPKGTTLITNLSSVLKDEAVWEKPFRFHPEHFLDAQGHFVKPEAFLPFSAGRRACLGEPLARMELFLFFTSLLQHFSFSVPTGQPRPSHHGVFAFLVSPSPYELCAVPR
Chain of Cytochrome P450 2C9 (P11712 whole entry): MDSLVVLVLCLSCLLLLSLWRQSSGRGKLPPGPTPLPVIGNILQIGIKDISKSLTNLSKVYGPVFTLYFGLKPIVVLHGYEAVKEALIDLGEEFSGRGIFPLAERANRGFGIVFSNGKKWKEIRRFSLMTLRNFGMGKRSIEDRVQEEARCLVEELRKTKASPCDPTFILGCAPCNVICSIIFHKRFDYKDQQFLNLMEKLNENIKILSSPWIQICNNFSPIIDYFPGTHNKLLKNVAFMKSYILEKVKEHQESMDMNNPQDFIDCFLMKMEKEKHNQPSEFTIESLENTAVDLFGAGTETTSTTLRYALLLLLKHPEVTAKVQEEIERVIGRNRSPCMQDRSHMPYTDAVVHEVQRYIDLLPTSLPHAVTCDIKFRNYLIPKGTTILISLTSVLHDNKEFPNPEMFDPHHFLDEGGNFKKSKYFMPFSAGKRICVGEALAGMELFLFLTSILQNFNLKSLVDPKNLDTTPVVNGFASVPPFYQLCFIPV

CC(=O)O[C@H]1[C@H]2O[C@]23[C@@H]2CC[C@@H]4C[C@@H](O)CC[C@]4(C)[C@H]2CC[C@]3(C)[C@H]1c1ccc(=O)oc1 [CINOBUFAGIN]
IC50 [1]: 49 nM

CC(=O)O[C@H]1[C@H]2O[C@]23[C@@H]2CC[C@@H]4C[C@@H](O)C[C@H](O)[C@]4(C)[C@H]2CC[C@]3(C)[C@H]1c1ccc(=O)oc1
Drug metabolism (Cytochrome P450 2A6): < 0.01 pmol/min | Retention_time (Liver microsome [2]): 7.35 min | Drug metabolism (Cytochrome P450 2C19): < 0.01 pmol/min | Drug metabolism (Liver microsome [3]): metabolite_detected | Drug metabolism (Cytochrome P450 2E1): < 0.01 pmol/min | IC50 [1]: 370 nM | Drug metabolism (Cytochrome P450 2C9): < 0.01 pmol/min | Drug metabolism (Cytochrome P450 3A4): 14.01 pmol/min | Drug metabolism (Cytochrome P450 1A2): < 0.01 pmol/min | Drug metabolism (Cytochrome P450 2D6): < 0.01 pmol/min | Drug metabolism [4]: metabolite_detected

CC(=O)O[C@H]1[C@H]2O[C@]23[C@@H]2CC[C@]4(O)C[C@@H](O)CC[C@]4(C)[C@H]2CC[C@]3(C)[C@H]1c1ccc(=O)oc1 [CINOBUFOTALIN]
Drug metabolism (Cytochrome P450 2A6): < 0.01 pmol/min | Retention_time (Liver microsome [2]): 7.6 min | Drug metabolism (Cytochrome P450 2C19): < 0.01 pmol/min | Drug metabolism (Liver microsome [3]): metabolite_detected | Drug metabolism (Cytochrome P450 2E1): < 0.01 pmol/min | IC50 [1]: 8620 nM | Drug metabolism (Cytochrome P450 2C9): < 0.01 pmol/min | Drug metabolism (Cytochrome P450 3A4): 26.02 pmol/min | Drug metabolism (Cytochrome P450 1A2): < 0.01 pmol/min | Drug metabolism (Cytochrome P450 2D6): < 0.01 pmol/min | Drug metabolism [4]: metabolite_detected
